Measured values from different studies.
APC: Adenomatous polyposis coli protein (APC, Homo sapiens, UniProt P25054)
AVPR2: Vasopressin V2 receptor (AVPR2, Homo sapiens, UniProt P30518)
HTR1E: 5-hydroxytryptamine receptor 1E (HTR1E, Homo sapiens, UniProt P28566)
Palmitoyl-protein thioesterase 1: Palmitoyl-protein thioesterase 1 (Homo sapiens, UniProt P50897)

Structure (SMILES)	target	effect on	action	technique	quantity	result
CSc1nccc(C(=O)N[C@@H](CCC(=O)O)C(=O)N[C@@H](Cc2ccc3ccccc3c2)C(=O)N[C@@H](CC(C)C)C(=O)N[C@@H]2C[C@H]2c2ccccc2)n1	APC	binding	–	SPR	Kd	0.38 µM
CC1=NN(/C(=N\c2ccc(C)cc2)Nc2nnc(C)s2)C(c2ccc(C)cc2)S1 (stereo not drawn)	AVPR2	cAMP	positive allosteric modulator	–	EC50	24.2 µM
O=C1c2ccccc2S(=O)(=O)N1CCCCN1CCN(c2ncccn2)CC1	HTR1E	G protein activation	agonist	BRET	EC50	0.628 µM
CC(C)C[C@H](NC(=O)[C@H](Cc1ccccc1)NC(=O)[C@H](CCC(=O)O)NC(=O)c1ccncn1)C(=O)NC1CC1c1ccccc1 (stereo partly drawn)	APC	binding	–	SPR	Kd	67 µM
CN1CCC(=C2c3ccccc3Sc3ccccc32)CC1	HTR1E	G protein activation	agonist	BRET	EC50	0.33 µM
Cc1ccc(N/C(=N\c2nnc(C(C)(C)C)s2)N2N=C(C(C)(C)C)SC2c2cc(F)c(F)c(F)c2)cc1C (stereo not drawn)	AVPR2	cAMP	positive allosteric modulator	–	EC50	> 50 µM
CC(C)C[C@H](NC(=O)[C@H](Cc1ccc2ccccc2c1)NC(=O)[C@H](CCC(=O)O)NC(=O)c1cccc([N+](=O)[O-])c1)C(=O)NC1CC1c1ccccc1 (stereo partly drawn)	APC	ligand displacement	–	FP	IC50	41.7 µM
CCN1CCC[C@H]1CNC(=O)c1c(O)c(Cl)cc(Cl)c1OC	HTR1E	G protein activation	agonist	BRET	EC50	0.49 µM
COC(=O)[C@]12CCC(C)(C)C[C@H]1[C@H]1C(=O)C=C3[C@@]4(C)C=C(C#N)C(=O)C(C)(C)[C@@H]4CC[C@@]3(C)[C@]1(C)CC2	Epidermal growth factor receptor (EGFR, Homo sapiens, UniProt P00533)	binding	–	MST	Kd	79 µM
N=C(N)NCCC[C@H](NC(=O)[C@@H](NC(=O)[C@H](Cc1cscn1)NC(=O)CCc1ccccc1)C1CCCCC1)C(=O)c1nc2ccccc2s1	Transmembrane protease serine 6 (Homo sapiens, UniProt Q8IU80)	cell-free assay	–	–	Ki	~0.005 µM
CCCCCCCC/C=C\CCCCCCCC(=O)O	Myoglobin (MB, Homo sapiens, UniProt P02144)	binding	–	absorbance	Kd	0.24 µM
NC(=O)N[C@@H](CCC(=O)O)C(=O)O	Palmitoyl-protein thioesterase 1	binding	–	MST	Kd	1.27 µM
CC1=NN(/C(=N/c2nnc(C)s2)Nc2ccc(C)c(C)c2)C(c2cccc(-c3ccccc3)c2)S1 (stereo not drawn)	AVPR2	cAMP	positive allosteric modulator	–	EC50	> 50 µM
OC(c1cc(C(F)(F)F)nc2c(C(F)(F)F)cccc12)C1CCCCN1 (stereo not drawn)	Palmitoyl-protein thioesterase 1	binding	–	MST	Kd	0.226 µM
CO[C@H]1C[C@@H]2CC[C@@H](C)[C@@](O)(O2)C(=O)C(=O)N2CCCC[C@H]2C(=O)O[C@H]([C@H](C)C[C@@H]2CC[C@@H](OC(=O)C(C)(CO)CO)[C@H](OC)C2)CC(=O)[C@H](C)/C=C(\C)[C@@H](O)[C@@H](OC)C(=O)[C@H](C)C[C@H](C)/C=C/C=C/C=C/1C	Ferroptosis suppressor protein 1 (AIFM2, Homo sapiens, UniProt Q9BRQ8)	binding	–	ITC	Kd	~5.28 µM
CN(C)c1ncnc2c1ncn2[C@@H]1O[C@H](CO)[C@@H](O)[C@H]1O	Adenosine receptor A3 (ADORA3, Homo sapiens, UniProt P0DMS8, L264Q)	G protein activation	agonist	–	EC50	3.5 µM
CC1=NN(/C(=N/c2nnc(C)s2)Nc2ccc(C)c(C)c2)C(c2ccc(-c3ccccc3C(F)(F)F)cc2)S1 (stereo not drawn)	AVPR2	cAMP	positive allosteric modulator	–	EC50	36 µM

Structure (SMILES)	target	effect on	action	technique	quantity	result
COc1cccc(C(=O)N[C@@H](CCC(=O)O)C(=O)N[C@@H](Cc2ccc3ccccc3c2)C(=O)N[C@@H](CC(C)C)C(=O)NC2CC2c2ccccc2)c1 (stereo partly drawn)	APC	ligand displacement	–	FP	IC50	38.9 µM
CC1=NN(/C(=N/c2nnc(C)s2)Nc2ccc(C)c(C)c2)C(c2ccc(C(F)(F)F)cc2)S1 (stereo not drawn)	AVPR2	cAMP	positive allosteric modulator	–	EC50	> 50 µM
Cc1ccc(CNc2cccc3c2CN(C)N(C2CCC(=O)NC2=O)C3=O)cc1 (stereo not drawn)	Cereblon/Casein kinase I alpha (CSNK1A1/CRBN, Homo sapiens, UniProt P48729+Q96SW2)	protein level	degrader	luciferase	DC50	0.97 µM
Cc1cc(C(C)(C)C)c(O)c(C)c1CC1=NCCN1	HTR1E	G protein activation	agonist	BRET	EC50	0.516 µM
CC(C)C[C@H](NC(=O)[C@H](Cc1ccc2ccccc2c1)NC(=O)[C@H](CCC(=O)O)NC(=O)c1ccnc(F)c1)C(=O)NC1CC1c1ccccc1 (stereo partly drawn)	APC	ligand displacement	–	FP	IC50	42.7 µM
O=C(CCCCCN1CCN(c2ccccc2-c2ccccc2)CC1)NC1CCCc2ccccc21 (stereo not drawn)	HTR1E	G protein activation	agonist	BRET	EC50	1.75 µM
CSc1ncc(Br)c(C(=O)N[C@@H](CCC(=O)O)C(=O)N[C@@H](Cc2ccc3ccccc3c2)C(=O)N[C@@H](CC(C)C)C(=O)NC2CC2c2ccccc2)n1 (stereo partly drawn)	APC	binding	–	SPR	Kd	0.58 µM
O=C1c2ccccc2-n2c1nc1ccccc1c2=O	Glutathione S-transferase P (GSTP1, Homo sapiens, UniProt P09211)	binding	–	–	Kd	30.1 µM
CC1=NN(/C(=N\c2ccc(C(F)(F)F)cc2)Nc2nnc(C)s2)C(c2ccc(C)cc2)S1 (stereo not drawn)	AVPR2	cAMP	positive allosteric modulator	–	EC50	16.6 µM
Cc1ccc(Sc2ccccc2N2CCNCC2)c(C)c1	HTR1E	G protein activation	agonist	BRET	EC50	1.96 µM
CC(C)C[C@H](NC(=O)[C@H](Cc1ccc2ccccc2c1)NC(=O)[C@H](CCC(=O)O)NC(=O)c1cccc(Br)c1)C(=O)NC1CC1c1ccccc1 (stereo partly drawn)	APC	ligand displacement	–	FP	IC50	11.2 µM
CC1=NN(/C(=N/c2nnc(C)s2)Nc2ccc(C)c(C)c2)C(c2ccc(F)c(F)c2)S1 (stereo not drawn)	AVPR2	cAMP	positive allosteric modulator	–	EC50	> 50 µM
CCN(CC)Cc1cc(Nc2ccnc3cc(Cl)ccc23)ccc1O	Palmitoyl-protein thioesterase 1	binding	–	MST	Kd	0.076 µM
CC1=NN(/C(=N/c2nnc(C)s2)Nc2ccc(C)c(C)c2)C(c2cc(F)c(F)c(F)c2F)S1 (stereo not drawn)	AVPR2	cAMP	positive allosteric modulator	–	EC50	> 50 µM
CCCN1C[C@H](CSC)C[C@@H]2c3cccc4[nH]cc(c34)C[C@H]21	HTR1E	G protein activation	agonist	BRET	EC50	1.9 µM
CC(C)=CCNc1ncnc2c1ncn2[C@@H]1O[C@H](CO)[C@@H](O)[C@H]1O	Adenosine receptor A3 (ADORA3, Homo sapiens, UniProt P0DMS8, L264F)	G protein activation	agonist	–	EC50	3.4 µM
